Two molecules from ChEMBL document CHEMBL1275331, “Discovery of a novel 5-HT(3) antagonist/5-HT(1A) agonist 3-amino-5,6,7,8-tetrahydro-2-{4-[4-(quinolin-2-yl)piperazin-1-yl]butyl}quinazolin-4(3H)-one (TZB-30878) as an orally bioavailable agent for irritable bowel syndrome” (J Med Chem, 2010) can be followed below.

pEC50, pIC50: −log10 of the molar value. The source made the active and inactive calls. The calls are words filed in the database; no cut-off is given here.

Assay [1] has as its target T1, 5-hydroxytryptamine receptor 1A (Homo sapiens, UniProt P08908).
T1 sequence (P08908 whole entry): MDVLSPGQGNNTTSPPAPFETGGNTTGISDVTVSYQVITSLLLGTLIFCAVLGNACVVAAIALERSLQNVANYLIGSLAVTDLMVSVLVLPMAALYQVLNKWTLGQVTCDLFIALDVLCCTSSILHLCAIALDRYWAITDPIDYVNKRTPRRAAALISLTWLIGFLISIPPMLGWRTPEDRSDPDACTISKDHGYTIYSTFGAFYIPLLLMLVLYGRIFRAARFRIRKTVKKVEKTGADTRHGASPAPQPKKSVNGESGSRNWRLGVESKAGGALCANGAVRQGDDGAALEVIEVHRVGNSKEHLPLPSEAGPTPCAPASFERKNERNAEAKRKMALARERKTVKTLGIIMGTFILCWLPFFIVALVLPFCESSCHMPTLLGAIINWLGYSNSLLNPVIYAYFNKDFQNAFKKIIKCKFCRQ
Put plainly: Agonist activity at human cloned 5HT1A receptor expressed in CHO cells assessed as stimulation of [35S]GTPgammaS binding after 30 mins by liquid scintillation counting. Format: functional, cell-based. The gist of the method:
(§1)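 Membranes from CHO cells expressing human 5-HT1A were diluted in 20 mM HEPES/3 mM MgCl2/120 mM NaCl, pH 7.4. They were preincubated with 20 μM GDP and test drug for 20 min at 30 °C, then held on ice for 15 min. [35S]GTPγS (100 pM) was added for 30 min at 30 °C. Samples were filtered, washed with cold HEPES/MgCl2 buffer, and bound radioactivity counted; EC50 and Emax reported.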
(GTPγS is a poorly hydrolysed GTP analogue; its binding reports G protein activation.)

Assay [2] concerns the target T2, 5-hydroxytryptamine receptor 3A (Homo sapiens, UniProt P46098).
T2 sequence (P46098 whole entry): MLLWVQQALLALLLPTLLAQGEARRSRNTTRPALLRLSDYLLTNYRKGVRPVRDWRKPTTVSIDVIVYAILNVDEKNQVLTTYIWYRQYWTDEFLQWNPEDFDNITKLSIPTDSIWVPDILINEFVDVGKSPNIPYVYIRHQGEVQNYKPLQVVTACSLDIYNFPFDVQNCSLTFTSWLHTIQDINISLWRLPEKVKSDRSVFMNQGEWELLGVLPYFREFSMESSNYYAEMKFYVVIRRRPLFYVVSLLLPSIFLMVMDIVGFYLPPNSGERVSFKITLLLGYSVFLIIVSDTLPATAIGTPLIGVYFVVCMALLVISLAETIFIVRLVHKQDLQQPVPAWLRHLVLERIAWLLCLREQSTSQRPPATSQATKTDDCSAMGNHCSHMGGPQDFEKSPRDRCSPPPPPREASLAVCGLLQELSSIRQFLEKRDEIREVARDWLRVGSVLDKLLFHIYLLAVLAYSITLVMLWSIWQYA
Put plainly: Displacement of [3H]BRL-43694 from human 5HT3 receptor expressed in HEK293 cells by liquid scintillation counting. Format: cell-based. The gist of the method: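 HEK-293 membranes expressing human 5-HT3 were incubated with 0.5 nmol/L [3H]BRL-43694 (final) for 60 min at 25 °C. Buffer: 50 mM Tris-HCl, 5 mM MgCl2, 1 mM EDTA, pH 7.5. Compound came from 270 μmol/L DMSO stock, diluted in buffer. Filtration was through GF/B presoaked in 0.5% polyethyleneimine, with two cold Tris washes. Run in duplicate or triplicate; percent inhibition calculated.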
(In general: In a radioligand displacement assay an active substance lowers the binding of a labelled ligand.)

For assay [3], the target named is T3, 5-hydroxytryptamine receptor 3A (Cavia porcellus) (UniProt O70212).
T3 sequence (whole entry): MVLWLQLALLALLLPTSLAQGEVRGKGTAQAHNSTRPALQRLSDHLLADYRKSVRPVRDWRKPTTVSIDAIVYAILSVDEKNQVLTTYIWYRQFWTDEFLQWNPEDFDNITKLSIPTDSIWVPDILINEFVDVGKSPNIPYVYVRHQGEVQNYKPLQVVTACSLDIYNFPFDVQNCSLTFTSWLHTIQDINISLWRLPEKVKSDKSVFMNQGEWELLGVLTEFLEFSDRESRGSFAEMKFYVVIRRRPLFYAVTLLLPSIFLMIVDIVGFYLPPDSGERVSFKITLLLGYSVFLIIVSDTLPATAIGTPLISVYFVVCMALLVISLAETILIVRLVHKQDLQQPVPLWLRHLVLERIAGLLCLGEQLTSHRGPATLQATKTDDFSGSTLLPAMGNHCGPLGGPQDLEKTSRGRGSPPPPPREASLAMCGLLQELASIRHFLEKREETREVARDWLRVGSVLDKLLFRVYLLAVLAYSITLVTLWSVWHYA
Put plainly: Inhibition of 5HT3 receptor-mediated contraction of guinea pig ileum at 1 umol/L after 20 mins relative to control. Format: tissue-based. The gist of the method:
(§2)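 Ileum strips in Tyrode solution at 37 °C, gassed 5% CO2/95% O2, isotonic contractions under 1 g load. After at least 3 stable contractions to 10 μM 2-methyl-5-HT, tissue exposed to compound or DMSO vehicle for 20 min, then 10 μM 2-methyl-5-HT re-added; contraction expressed as % inhibition of control.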

Assay [4] relates to Rattus norvegicus. Kind of assay: Induction of 5HT1A receptor-mediated behavioral activity in rat assessed as appearance of flat body posture at 10 mg/kg, iv after 30 mins. It counts as functional, organism-based. Further details: dose 10 mg/kg. The gist of the method:
(§3)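 Rats were conditioned to test procedures over 2 weeks and acclimated to the test cage for 1 h. Vehicle was saline containing diluted HCl. Lower lip retraction and flat body posture were scored on a 0–3 scale at 5, 10, 20 and 30 min after dosing.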

In assay [5] the target is T4, 5-hydroxytryptamine receptor 1A (Homo sapiens) (UniProt P08908).
T4 sequence (whole entry): T1 sequence (P08908 whole entry)
Kind of assay: Agonist activity at human cloned 5HT1A receptor expressed in CHO cells assessed as stimulation of [35S]GTPgammaS binding at 900 uL after 30 mins by liquid scintillation counting. Format: functional, cell-based. The gist of the method:
as §1

The target of assay [6] is T1, 5-hydroxytryptamine receptor 1A. Put plainly: Displacement of [3H]8-OH-DPAT from human 5HT1A receptor expressed in CHO cells by liquid scintillation counting. Format: cell-based. A digest of the protocol:
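CHO-cell membranes with human 5-HT1A were incubated with 0.25 nmol/L [3H]8-OH-DPAT (final) for 60 min at 27 °C. Buffer: 50 mM Tris-HCl, 10 mM MgSO4, 0.5 mM EDTA, 0.1% ascorbic acid, pH 7.4. Compound came from 270 μmol/L DMSO stock, diluted in buffer. Filtration was through GF/C presoaked in 0.3% polyethyleneimine, with two cold Tris washes. Run in duplicate or triplicate; percent inhibition of binding calculated.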

Assay [7] has as its system Rattus norvegicus. Put plainly: Effect on 5HT1A receptor-mediated hypothermic effect in rat assessed as change in rectal temperature at 10 mg/kg, iv after 30 mins. It counts as functional, organism-based. Further details: dose 10 mg/kg. The gist of the method: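 Rats were conditioned over 2 weeks and acclimated to the cage for 1 h before dosing (vehicle: saline with diluted HCl). Rectal temperature was recorded with a thermistor probe inserted 3 cm, before and 30 min after administration. The change in temperature was reported.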

Assay [8] addresses T3, 5-hydroxytryptamine receptor 3A (Cavia porcellus). Kind of assay: Inhibition of 5HT3 receptor-mediated contraction of guinea pig ileum at 0.1 umol/L after 20 mins relative to control. It counts as tissue-based. A digest of the protocol: as §2
The test system of assay [9] is Rattus norvegicus. Put plainly: Induction of 5HT1A receptor-mediated lower lip retraction behavior in rat at 10 mg/kg, iv after 30 mins. Format: functional, organism-based. Also on record: dose 10 mg/kg. A digest of the protocol:
as §3

The subject of assay [10] is Rattus norvegicus. Put plainly: […] activity in rat assessed as inhibition of 5HT-induced bradycardia at 100 ug/kg, iv by von Benzold-Jarisch reflex assay. It counts as functional.
In assay [11] the test system is Rattus norvegicus. Put plainly: Reduction in wrap restraint stress-induced defecation in rat diarrhea-predominant irritable bowel syndrome model at 30 to 100 mg/kg, po administered 1 hr prior to induction of stress. Format: functional, organism-based. The gist of the method:
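Lightly anesthetized rats had upper bodies wrapped with adhesive tape, then returned to observation cages; feces counted 1 h after wrapping. Compound or vehicle given orally 1 h before restraint; unwrapped animals as normal group. n = 8 per group, mean (SD); Wilcoxon and nonparametric Dunnett's tests.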

With `Cc1cc(N2CCN(CCCCc3nc4c(c(=O)n3N)CCCC4)CC2)nc2ccccc12`, the negative-log EC50 (pEC50) (in general, the negative decadic logarithm of the EC50, by convention in mol/L) in [1] is 7.86. The figures for the pIC50 in assay [2] and in assay [6] were 7.23 and > 8.00, respectively. Also, the values for the inhibition in [3] and in [8] were 100% and 97.1%, respectively. The result with Rattus norvegicus [4], in the assay with Rattus norvegicus [7] and with Rattus norvegicus [9] was inactive. Moreover, in assay [5], the Emax (commonly the maximal effect, on the per cent scale that the assay sets) stood at 93.5%. The inhibition in vivo – broadly, the percentage by which the read-out fell short of the control – at 0.1 mg/kg in the assay on Rattus norvegicus [10] turned out to be 64.5%.

Consider `O=C1[C@@H]2[C@H]3CC[C@H](C3)[C@@H]2C(=O)N1CCCCN1CCN(c2ncccn2)CC1`, for which the inhibition – broadly, the drop in the measured response relative to a control, in per cent – in the assay on Rattus norvegicus [11] was “inactive”.
